TNAP inh hiacc: inhibitors of human TNAP at high phosphate acceptor concentration; P05186; purified TNAP, CDP-star luminescence, 1 M DEA; inhibition, % at 20 µM; actives 0.03% (n = 200,000); AID 1135;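 active = over 50% inhibition of tissue-nonspecific alkaline phosphatase at 20 µM in the single-dose screen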
Target sequence (P05186 whole entry, looked up): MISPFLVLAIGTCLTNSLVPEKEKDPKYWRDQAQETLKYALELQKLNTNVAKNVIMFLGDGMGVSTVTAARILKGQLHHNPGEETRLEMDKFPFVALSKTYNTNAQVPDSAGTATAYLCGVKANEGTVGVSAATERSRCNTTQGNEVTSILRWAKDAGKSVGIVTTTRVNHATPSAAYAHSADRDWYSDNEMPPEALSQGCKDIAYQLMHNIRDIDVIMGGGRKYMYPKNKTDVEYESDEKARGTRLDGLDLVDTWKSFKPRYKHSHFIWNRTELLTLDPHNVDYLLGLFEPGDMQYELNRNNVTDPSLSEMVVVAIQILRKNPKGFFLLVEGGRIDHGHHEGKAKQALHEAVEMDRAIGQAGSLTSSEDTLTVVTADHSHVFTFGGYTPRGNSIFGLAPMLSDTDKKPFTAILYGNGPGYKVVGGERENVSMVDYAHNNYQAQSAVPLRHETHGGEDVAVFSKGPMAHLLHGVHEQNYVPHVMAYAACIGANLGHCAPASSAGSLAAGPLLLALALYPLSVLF
WT yeast gro inh: growth inhibition of WT yeast, mitochondrial fusion screen | mitochondrial fusion phenotypic screen, WT strain | inhibition, % at 10 µM | actives 2.1% (n = 190,000) | AID 1362; in the data active = inhibition above about 58%; tested in S. cerevisiae
TNAP inh no acc: blocks human TNAP activity with no phosphate acceptor present. inhibition, % at 20 µM. AID 1012. actives 0.26% (n = 200,000). P05186. purified TNAP, CDP-star luminescence, 30 min;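 active = tissue-nonspecific alkaline phosphatase inhibition above about 50% at 20 µM in the single-dose screen, limit read from the data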
Arbovirus anti: blocks arbovirus infection. arbovirus infection cell-based antiviral screen. actives 0.37% (n = 200,000). inhibition, % at 10 µM. AID 1251; in the data active = inhibition above about 30%
TNAP act hiacc: increases human TNAP activity under high phosphate acceptor concentration; P05186; purified TNAP, CDP-star luminescence, 1 M DEA, 30 min; active compounds read high; 0 = EDTA background, 1 = DMSO-only activity; activation factor at 20 µM; 200,000 tested, under 10 active; AID 1136;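 active = activation factor at least 2 at 20 µM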
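Test system – human TNAP · Doses – 20 µM single point · Incubation – 30 min, room temperature · Signal – luminescent substrate turnover signal · Read-out basis – activation factor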
Hits are given with their value; 0 = inactive; - = no result given. Compounds with a hit are over-represented: about 2.6% of the library has one in this group of screens.

SMILES	TNAP inh hiacc	WT yeast gro inh	TNAP inh no acc	Arbovirus anti	TNAP act hiacc
Cc1cc(N2CCN(c3nc(-c4ccccc4)cs3)CC2)c2ccccc2n1	0	70.2	0	0	0
O/C(=C\c1nc2ccccc2nc1/C=C(\O)c1ccccc1)c1ccccc1	0	74	0	0	0
NC(N)=N/N=C/c1ccc(OCc2ccccc2Cl)cc1	0	62	0	0	0
CCNc1nc(ON=C(C)C)nc(N(C)C)n1	0	0	0	0	0
Cc1ccc(-c2cc(C(=O)N/N=C/C=C/c3ccccc3)n[nH]2)s1	0	0	0	0	0
CCCCS(=O)(=O)/C=C\C=C/S(=O)(=O)CCCC	0	88	0	0	0
CC(C)C(NC(=O)OC(C)(C)C)C(=O)N1CCCC1C(=O)NC(Cc1ccccc1)C(N)=O (stereo not given)	0	0	0	0	0
CCc1ccc(C(=O)Nc2ccc(S(=O)(=O)Nc3nc(C)cc(C)n3)cc2)o1	0	-	0	106	0
Oc1[nH]c2ccccc2c1N=NC(=S)NCCc1ccccc1	0	0	0	0	0
COc1cccc(C2C3=C(CCCC3=O)NC3=C2C(=O)c2ccccc23)c1 (stereo not given)	0	0	0	0	0
Cc1cc(=O)oc2cc(OCC3CC(c4ccc(Cl)cc4)=NO3)ccc12 (stereo not given)	0	65	0	0	0
O=C(N=C1SCC(=O)N1c1ccccc1Cl)c1ccccc1	0	77	0	0	0
Cc1ccc(C2CCN(C(=S)Nc3cccc(C)c3)C2)cc1 (stereo not given)	0	77.9	0	0	0
O=C(Nc1ccc(Oc2cccc3ccccc23)cc1)c1ccco1	0	79	0	0	0
CC(Nc1cccnc1)=C(C#N)C#N	0	0	0	0	0
CSc1ccc(/C=N/n2c(Cc3ccc(Br)cc3)n[nH]c2=S)cc1	0	71	0	0	0
O=C(/C=C/c1ccc(O)cc1)c1ccc(O)cc1O	0	0	0	0	0
Cc1cc(N/N=C/c2ccc(Cl)cc2Cl)nc(NCc2ccccc2)n1	0	83	0	0	0
Clc1ccc(Nc2ncnc3ccc(Br)cc23)cc1	0	61	0	0	0
O=C(Nc1ccccn1)c1csc2c1CCCC2	0	72	0	0	0
COc1ccc(NC(=O)Nc2cccc([N+](=O)[O-])c2)cc1Cl	0	79.2	0	0	0
Cc1cc(C(=O)CSc2n[nH]c(-c3ccccc3F)n2)c(C)n1Cc1cccs1	0	0	91	0	0
CCOc1ccc(-n2c(C)nc(O)c2N=Nc2ccccc2)cc1	0	0	0	0	0
CCN(CCCNC(=O)CCNC(=O)Cn1cnc2ccccc2c1=O)c1ccccc1	0	0	0	0	0
Cc1ccc(S(=O)(=O)Nc2ccccc2CNc2ccccn2)cc1	0	0	0	0	0
SMILES	TNAP inh hiacc	WT yeast gro inh	TNAP inh no acc	Arbovirus anti	TNAP act hiacc
CO/N=C/NC(=O)c1c(OC)ccnc1Oc1cccc(C(F)(F)F)c1	0	0	0	0	0
COc1cc(/C=N/NC(=O)c2cccnc2)ccc1OCC(=O)N1CCOCC1	0	0	0	0	0
CCC1CC2CC(NC(C)=O)C1C2 (stereo not given)	0	0	0	0	0
O=C(O)CCn1cc(/C=C/C(=O)c2ccc(Cl)cc2)c(-c2ccc(Br)cc2)n1	0	0	0	46.2	0
COc1ccc(OC)c(NC(=O)CC2SC(=Nc3ccc(F)cc3)N(CCC3=CCCCC3)C2=O)c1 (stereo not given)	0	0	0	0	0
CCN(C(=O)CSc1nnnn1-c1ccccc1)C1CCS(=O)(=O)C1 (stereo not given)	0	0	0	0	0
COc1cc(Br)cc(-c2nc3c(c(=O)[nH]c(=O)n3Cc3ccccc3)n2C)c1O	0	0	0	52.7	0
CC(C)Cc1nnc(NC(=O)CCC(=O)Nc2ccc(F)cc2)s1	0	0	51.1	0	0
O=C(Cn1nnc(-c2ccccc2)n1)NNC(=O)c1ccco1	0	0	0	0	0
CC1=CC(C)(C)N(S(=O)(=O)c2ccc(F)cc2)c2ccccc21	0	0	0	0	0
O=C(COC(=O)c1cc(Cl)ccc1[N+](=O)[O-])NCc1ccc(Cl)cc1Cl	0	61.3	0	0	0
CC(C)C1COC(c2cccn2Cc2ccccc2Cl)=N1 (stereo not given)	0	65	0	0	0
c1ccc2c(CSc3ncnc4nc[nH]c34)cccc2c1	0	65	0	0	0
CCc1nc(SCC(=O)Nc2c(C)n(C)n(-c3ccccc3)c2=O)n[nH]1	0	0	0	0	0
CC(C)CC(=O)NC(=S)N(Cc1ccccc1)Cc1ccccc1	0	64	0	0	0
COCC1CCN(Cc2nc(-c3ccc(OC)cc3)no2)CC1	0	0	0	0	0
COc1ccc(-c2nc(C)sc2CC(=O)O)cc1OC	0	0	0	0	0
Cc1cc(N2CCOCC2)nc(SCc2ccc(Cl)cc2Cl)n1	0	0	0	0	0
NNc1cc([N+](=O)[O-])cc2c1C(=O)N(Cc1ccccc1)S2=O (stereo not given)	0	0	0	0	0
Cc1ccccc1OCCCCc1c(C)n[nH]c1C	0	76	0	0	0
Nn1c(Cc2cccc3ccccc23)nnc1SCCOc1ccc(Br)cc1	0	68	0	0	0
COCCNC(=O)C1CC(=O)N(c2ccc(OC)cc2)C1c1ccc(OC)cc1 (stereo not given)	0	0	0	0	0
Cc1ccc(NC(=O)CSc2nnc(-c3cccnc3)n2CCN2CCCCC2)cc1	0	0	0	0	0
Cc1nc(Nc2ccccc2)sc1-c1ccccc1	0	64	0	33	0
O=C(CSc1n[nH]c(-c2ccccc2)n1)Nc1ccc(Br)cn1	0	0	57	0	0
SMILES	TNAP inh hiacc	WT yeast gro inh	TNAP inh no acc	Arbovirus anti	TNAP act hiacc
Cc1noc(C)c1C(=O)OCC(=O)Nc1c(F)cccc1F	0	0	0	0	0
COc1cccc(-c2cc(N3C(=O)Nc4ccccc4N3O)n[nH]2)c1	0	0	0	0	0
CC(NC(=S)NCCCN1CCOCC1)C1CC2CCC1C2 (stereo not given)	0	59.4	0	0	0
Cc1[nH]c2ccccc2c1N=Nc1ccc(F)cc1	0	0	0	0	0
CCOc1ccc(CNC(=O)c2ccc(Sc3ccc(Cl)cc3)c(NC(C)=O)c2)cc1	0	0	0	0	0
c1ccc2c(c1)ncn2CCCCOc1ccc2c(c1)CCC2	0	69.2	0	0	0
CNC(=S)N1CCN(c2ccc([N+](=O)[O-])cc2)CC1	0	66.7	0	0	0
CC(=O)N1c2ccc3ccccc3c2C(C)CC12CCCCC2 (stereo not given)	0	87.3	0	0	0
Cc1ccc(CSc2nnc3c(n2)OC2(Nc4ccccc4-3)C(=O)Nc3ccc(F)cc32)cc1 (stereo not given)	0	70	0	0	0
COc1ccc(OC)c(NC(=O)c2nc(-c3ccccc3)oc2C)c1	0	0	0	0	0
COC(=O)Cc1ccc(NC(=S)NCc2cccc(OC)c2)cc1	0	0	0	0	0

Screening data as filed in PubChem.
